# Experiments:
# Saccharomyces cerevisiae [1] = experiment: Growth inhibition of GTT2-deficient Saccharomyces cerevisiae YLL060C mutant at 20 ug/disc after 24 to 48 hrs by agar diffusion assay; format: functional; conditions: read-out: DIZ
# Outline: (§1)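 S. cerevisiae deletion mutants or wild type grown on YPD, seeded into liquid agar medium at an optical density of 0.1. 6 mm paper discs soaked with methanolic compound solution were placed on the plates and incubated at 30 °C. Growth was checked after 1 and 2 days, and the inhibition zone diameter was recorded in mm.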
# SW-620 = experiment: Cytotoxicity against human SW620 cells; format: functional
# M14 = experiment: Cytotoxicity against human M14 cells; format: functional
# NCI-H522 = experiment: Cytotoxicity against human NCI-H522 cells; format: functional
# HCC 2998 = experiment: Cytotoxicity against human HCC2998 cells; format: functional
# A549 = experiment: Cytotoxicity against human A549 cells; format: functional
# SNB-75 = experiment: Cytotoxicity against human SNB75 cells; format: functional
# A498 [2] = experiment: Cytotoxicity against human A498 cells; format: functional
# Saccharomyces cerevisiae [3] = experiment: Growth inhibition of POS5-deficient Saccharomyces cerevisiae YPL188W mutant at 20 ug/disc after 24 to 48 hrs by agar diffusion assay; format: functional; conditions: read-out: DIZ; outline: as §1
# MCF7 = experiment: Cytotoxicity against human MCF7 cells; format: functional
# OVCAR-4 = experiment: Cytotoxicity against human OVCAR4 cells; format: functional
# NCI/ADR-RES = experiment: Cytotoxicity against human NCI/ADR-RES cells; format: functional
# DU-145 = experiment: Cytotoxicity against human DU145 cells; format: functional
# Saccharomyces cerevisiae [4] = experiment: Growth inhibition of SOD2-deficient Saccharomyces cerevisiae YHR008C mutant at 20 ug/disc 24 to 48 hrs by agar diffusion assay; format: functional; conditions: read-out: DIZ; outline: as §1
# SF-539 = experiment: Cytotoxicity against human SF539 cells; format: functional
# LOX IMVI = experiment: Cytotoxicity against human LOXIMVI cells; format: functional
# U-251 = experiment: Cytotoxicity against human U251 cells; format: functional
# MDA-MB-231 = experiment: Cytotoxicity against human MDA-MB-231 cells; format: functional
# HOP-92 = experiment: Cytotoxicity against human HOP92 cells; format: functional
# UO-31 = experiment: Cytotoxicity against human UO31 cells; format: functional
# A498 [5] = experiment: Cytotoxicity against human A498 cells after 24 hrs by MTT assay; format: functional, cell-based; conditions: A498, 24 h
# Outline: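 MTT assay. Cells were seeded at 50,000 cells/mL in medium with 10% fetal calf serum and grown for two days at 37 °C, 10% CO2. Serial dilutions of compound were then added for 24 h. MTT was added (final 0.5 mg/mL) for 2 h, and the formazan was pelleted, washed, dissolved in isopropanol with 0.4% HCl and read at 590 nm. IC50 is the concentration giving 50% of untreated-control absorbance, taken from dose-response curves; mean of two parallel experiments.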
# TK-10 = experiment: Cytotoxicity against human TK10 cells; format: functional
# BT-549 = experiment: Cytotoxicity against human BT549 cells; format: functional
# Saccharomyces cerevisiae [6] = experiment: Growth inhibition of PST2-deficient Saccharomyces cerevisiae YDR032C mutant at 20 ug/disc 24 to 48 hrs by agar diffusion assay; format: functional; conditions: read-out: DIZ; outline: as §1
# HCT-15 = experiment: Cytotoxicity against human HCT15 cells; format: functional
# [7] = Cytotoxicity against human 786-O cells; format: functional
# MOLT-4 = experiment: Cytotoxicity against human MOLT4 cells; format: functional
# Malme-3M = experiment: Cytotoxicity against human MALME-3M cells; format: functional
# SK-MEL-2 = experiment: Cytotoxicity against human SK-MEL-2 cells; format: functional
# OVCAR-8 = experiment: Cytotoxicity against human OVCAR8 cells; format: functional
# NCI-H23 = experiment: Cytotoxicity against human NCI-H23 cells; format: functional
# SF-295 = experiment: Cytotoxicity against human SF295 cells; format: functional
# OVCAR-3 = experiment: Cytotoxicity against human OVCAR3 cells; format: functional
# T47D = experiment: Cytotoxicity against human T47D cells; format: functional
# MDA-MB-468 = experiment: Cytotoxicity against human MDA-MB-468 cells; format: functional
# KM12 = experiment: Cytotoxicity against human KM12 cells; format: functional
# Saccharomyces cerevisiae [8] = experiment: Growth inhibition of GSH2-deficient Saccharomyces cerevisiae YOL049W mutant at 20 ug/disc after 24 to 48 hrs by agar diffusion assay; format: functional; conditions: read-out: DIZ; outline: as §1
# NCI-H322M = experiment: Cytotoxicity against human NCI-H322M cells; format: functional
# RPMI-8226 = experiment: Cytotoxicity against human RPMI8226 cells; format: functional
# SK-OV-3 = experiment: Cytotoxicity against human SKOV3 cells; format: functional
# HL-60 = experiment: Cytotoxicity against human HL60 cells; format: functional
structure (smiles),measurement,setting,value
CC1=C([Se]CC(OC(=O)[C@@H](CO)NC(=O)OC(C)(C)C)C(=O)NCCCCCC(=O)OCc2ccccc2)C(=O)c2ccccc2C1=O (some centres undefined),zone of inhibition at 20 µg/disc,Saccharomyces cerevisiae [1],12 mm
same,GI50,SW-620,1.74 µM
same,LC50,SW-620,6.17 µM
same,TGI,SW-620; read-out: pTGI (converted),3.24 µM
same,GI50,M14,1.78 µM
same,LC50,M14,6.03 µM
same,TGI,M14; read-out: pTGI (converted),3.31 µM
same,GI50,NCI-H522,2 µM
same,LC50,NCI-H522,6.03 µM
same,TGI,NCI-H522; read-out: pTGI (converted),3.47 µM
same,GI50,HCC 2998,2 µM
same,LC50,HCC 2998,6.17 µM
same,TGI,HCC 2998; read-out: pTGI (converted),3.47 µM
same,GI50,A549,1.38 µM
same,LC50,A549,6.92 µM
same,TGI,A549; read-out: pTGI (converted),3.09 µM
same,GI50,SNB-75,1.29 µM
same,LC50,SNB-75,5.01 µM
same,TGI,SNB-75; read-out: pTGI (converted),2.57 µM
same,GI50,A498 [2],2.04 µM
same,LC50 (50% lethal concentration),A498 [2],45.7 µM
same,TGI,A498 [2]; read-out: pTGI (converted),5.89 µM
same,zone of inhibition at 20 µg/disc,Saccharomyces cerevisiae [3],0 mm
same,GI50,MCF7,1.62 µM
same,LC50,MCF7,7.08 µM
same,TGI,MCF7; read-out: pTGI (converted),3.39 µM
same,GI50,OVCAR-4,1.55 µM
same,LC50,OVCAR-4,5.37 µM
same,TGI,OVCAR-4; read-out: pTGI (converted),2.88 µM
same,GI50,NCI/ADR-RES,2.04 µM
same,TGI,NCI/ADR-RES; read-out: pTGI (converted),3.89 µM
same,GI50,DU-145,1.82 µM
same,LC50,DU-145,5.89 µM
same,TGI,DU-145; read-out: pTGI (converted),3.24 µM
same,zone of inhibition at 20 µg/disc,Saccharomyces cerevisiae [4],11 mm
same,GI50,SF-539,1.7 µM
same,LC50,SF-539,5.62 µM
same,TGI,SF-539; read-out: pTGI (converted),3.09 µM
same,GI50,LOX IMVI,1.86 µM
same,LC50,LOX IMVI,7.41 µM
same,TGI,LOX IMVI; read-out: pTGI (converted),3.72 µM
same,GI50,U-251,0.933 µM
same,LC50,U-251,4.9 µM
same,TGI,U-251; read-out: pTGI (converted),2.19 µM
same,GI50,MDA-MB-231,1.66 µM
same,LC50,MDA-MB-231,6.03 µM
same,TGI,MDA-MB-231; read-out: pTGI (converted),3.16 µM
same,GI50,HOP-92,1.86 µM
same,LC50 (50% lethal concentration),HOP-92,5.89 µM
same,TGI,HOP-92; read-out: pTGI (converted),3.31 µM
same,GI50,UO-31,1.55 µM
same,LC50,UO-31,5.89 µM
same,TGI,UO-31; read-out: pTGI (converted),3.02 µM
same,IC50,A498 [5],5 µM
same,GI50,TK-10,2.04 µM
same,LC50,TK-10,5.89 µM
same,TGI,TK-10; read-out: pTGI (converted),3.47 µM
same,GI50,BT-549,1.74 µM
same,LC50,BT-549,5.62 µM
same,TGI,BT-549; read-out: pTGI (converted),3.09 µM
same,zone of inhibition at 20 µg/disc,Saccharomyces cerevisiae [6],15 mm
same,GI50,HCT-15,1.95 µM
same,LC50,HCT-15,7.41 µM
same,TGI,HCT-15; read-out: pTGI (converted),3.8 µM
same,GI50,[7]; 786-0,2.09 µM
same,LC50,[7]; 786-0,6.03 µM
same,TGI,"[7]; 786-0, read-out: pTGI (converted)",3.55 µM
same,GI50,MOLT-4,1.38 µM
same,LC50,MOLT-4,> 100 µM
same,TGI,MOLT-4; read-out: pTGI (converted),4.9 µM
same,GI50,Malme-3M,2.09 µM
same,LC50,Malme-3M,7.08 µM
same,TGI,Malme-3M; read-out: pTGI (converted),3.8 µM
same,GI50,SK-MEL-2,2.24 µM
same,LC50,SK-MEL-2,7.41 µM
same,TGI,SK-MEL-2; read-out: pTGI (converted),4.07 µM
same,GI50,OVCAR-8,1.82 µM
same,LC50,OVCAR-8,6.17 µM
same,TGI,OVCAR-8; read-out: pTGI (converted),3.39 µM
same,GI50,NCI-H23,1.82 µM
same,TGI,NCI-H23; read-out: pTGI (converted),4.07 µM
same,GI50,SF-295,0.324 µM
same,LC50,SF-295,30.9 µM
same,TGI,SF-295; read-out: pTGI (converted),1.51 µM
same,GI50,OVCAR-3,1.78 µM
same,LC50,OVCAR-3,5.62 µM
same,TGI,OVCAR-3; read-out: pTGI (converted),3.16 µM
same,GI50,T47D,1.62 µM
same,LC50,T47D,9.55 µM
same,TGI,T47D; read-out: pTGI (converted),3.98 µM
same,GI50,MDA-MB-468,1.48 µM
same,LC50,MDA-MB-468,6.76 µM
same,TGI,MDA-MB-468; read-out: pTGI (converted),3.16 µM
same,GI50,KM12,1.51 µM
same,LC50,KM12,5.5 µM
same,TGI,KM12; read-out: pTGI (converted),2.88 µM
same,zone of inhibition at 20 µg/disc,Saccharomyces cerevisiae [8],0 mm
same,GI50,NCI-H322M,0.417 µM
same,LC50,NCI-H322M,27.5 µM
same,TGI,NCI-H322M; read-out: pTGI (converted),1.91 µM
same,GI50,RPMI-8226,2.19 µM
same,LC50,RPMI-8226,> 100 µM
same,TGI,RPMI-8226; read-out: pTGI (converted),5.89 µM
same,GI50,SK-OV-3,1.29 µM
same,LC50,SK-OV-3,5.13 µM
same,TGI,SK-OV-3; read-out: pTGI (converted),2.57 µM
same,GI50,HL-60,2.04 µM
same,LC50,HL-60,> 100 µM
same,TGI,HL-60; read-out: pTGI (converted),4.79 µM

# Source: ChEMBL document CHEMBL2177069, “Novel peptidomimetic compounds containing redox active chalcogens and quinones as potential anticancer agents” (Eur J Med Chem, 2012)
